iPSC survival up: hiPSC single-cell survival enhancement. 360,000 compounds, 0.044% hits. survival enhancement, % at 20 µM. ATPlite luminescence; 100% = ROCK inhibitor wells, 0% = DMSO; in the data active means survival enhancement above about 18%;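 further: cells exposed to compounds for 16 hours before the ATP read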
CHOP inh: inhibitors of CHOP induction in ER stress response | CHO-K1 CHOP-promoter luciferase, tunicamycin-induced, 15-18 h | inhibition, % at 10 µM | 220,000 compounds, 3.8% hits;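 active means compounds that reduced the stress-induced luciferase reporter signal by more than about 70% of percent inhibition, limit read from the data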
CHOP UPR activ: activators of apoptotic arm of unfolded protein response (CHOP); CHO-CHOP luciferase reporter, UPR activation, luminescence; percent of tunicamycin response over DMSO baseline; activation, % at 10 µM; 330,000 compounds, 0.34% hits;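 active means at 10 µM dose, activation of 40% or more, normalized to positive control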
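Dosing – one dose, 10 µM in 0.5% DMSO · System – CHO-CHOP cells, stable luciferase reporter of PERK-eIF2a-CHOP signalling · Input – 500 cells/well · Control set – tunicamycin 10 µg/mL final as positive, DMSO-only wells as negative · Timing – 6 h compound treatment, 37 °C · Measure – % activation vs tunicamycin · Technique – luminescence read with Steady-Glo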
XBP1 UPR activ: activators of adaptive arm of unfolded protein response (XBP1) | CHO-XBP1 luciferase reporter, IRE1-XBP1 UPR activation, luminescence; percent of tunicamycin response, DMSO as zero | activation, % at 20 µM | 330,000 compounds, 0.33% hits | AID 463104;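 active means versus positive control, 20 µM dose yields 30% or more activation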
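Material: CHO-XBP1 cells stably carrying IRE1-XBP1-driven luciferase reporter / Amount: 1000 cells per well / Compound: 20 µM, 1% DMSO / Times: 6 h treatment, 37 °C / Detection: luciferase luminescence / Measure: % activation of reporter signal versus tunicamycin and DMSO controls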
Cardio protect: protects H9c2 cardiomyocytes from peroxide injury; H2O2 injury protection, ATPLite, 2 h; protection from H2O2 cell death, % at 20 µM; 360,000 compounds, 0.63% hits; AID 588492;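 active means compounds giving at least 50% protection of heart cells from peroxide-induced death in the single-dose screen, raw or plate-pattern-corrected value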
Large screens that a line does not name were inactive. This excerpt belongs to a sample that is enriched for hits.

C[C@@H](NC(=O)[C@@H]1Cc2ccccc2CN1)C(=O)Nc1ccc2c(c1)OCO2	iPSC survival up 26.2 (no result: CHOP inh)
CCCCCSc1nc2c(c(=O)[nH]c(=O)n2C)n1C(C)C	CHOP inh 88.5
CC(C)(C)n1nc(-c2ccc(F)cc2)c2c(N)ncnc21	none
COc1ccc(/C=N/NC(=O)c2nc(-c3ccccc3)n(-c3ccccc3)n2)c(O)c1	Cardio protect 60.9
COc1ccc(CNC(=O)c2csc(Cc3ccccc3)n2)cc1	none
COc1cccc(-c2nnn(CC(=O)N(C3CCCCC3)C3CCS(=O)(=O)C3)n2)c1 (stereo not given)	none (no result: CHOP inh, CHOP UPR activ, XBP1 UPR activ)
CC(C)CSc1nc2c(c(=O)[nH]c(=O)n2C)n1CC(O)COc1cccc2ccccc12 (stereo not given)	CHOP inh 79.6 (no result: CHOP UPR activ, XBP1 UPR activ)
NC(=Nc1ccccc1)N(c1ccccc1)c1ccccc1	none (no result: CHOP inh, CHOP UPR activ, XBP1 UPR activ)
O=C(N/N=C/c1cn(-c2ccccc2)nc1-c1cccnc1)c1cccnc1	Cardio protect 51.5
O=C(N/N=C/c1cn(-c2ccccc2)nc1-c1cccnc1)c1ccc(F)cc1	Cardio protect 70.8
CNC[C@@H]1OCc2cnnn2CCCC(=O)N([C@H](C)CO)C[C@H]1C	none (no result: CHOP inh, CHOP UPR activ, XBP1 UPR activ)
CCc1ccc(OCC(=O)Nc2cccc3c2CCCC3)cc1	CHOP inh 79.1
Cc1ccc(NC(=O)Cn2c(=O)oc3cc(S(=O)(=O)N4CCC(C)CC4)ccc32)cc1C	CHOP inh 74
CCOC(=O)c1c(C)nc(C)c(C(=O)OCC)c1-c1ccc(OC)cc1	none
CCc1ccc(S(=O)(=O)NCc2csc(-c3ccccc3)n2)s1	CHOP inh 72.9
O=C(CCc1nc2ccccc2c(=O)[nH]1)Nc1ccc(N2CCCCC2)cc1	Cardio protect 50.0
COc1cc(/C=N/N=C(/N)c2nonc2N)cc(Br)c1OCc1ccccc1C	none
CC(C)(C)c1cc(C(=O)N/N=C/c2ccccc2O)n(-c2ccccc2)n1	Cardio protect 51.3
COc1cc(C)ccc1OCCOCCOc1c(C)cc(C)cc1Br	CHOP inh 83.5
COc1cc(Br)cc(C=Nc2cccc(C(F)(F)F)c2)c1O	Cardio protect 53.4 (no result: CHOP UPR activ, XBP1 UPR activ)
CCOC(=O)Cc1csc(NC(=O)CSc2nnc(-c3ccc(C)cc3)o2)n1	CHOP inh 77.5
Cc1ccc(S(=O)(=O)NCCC(=O)N2CCN(Cc3ccccc3)CC2)cc1	CHOP inh 82.4
CSc1nc(C)cc(SCC(=O)Nc2ccc(Cl)cc2Cl)n1	CHOP inh 87.0
O=c1c2nncn2c2cccnc2n1CCNc1ncc(C(F)(F)F)cc1Cl	none
O=C1CCC2(C(=O)O)Sc3ccccc3N12 (stereo not given)	iPSC survival up 20.9
CC1CCN(C(=O)COC(=O)c2cccc(S(=O)(=O)N3CCOCC3)c2)CC1	none (no result: CHOP inh, CHOP UPR activ, XBP1 UPR activ)
CCN(Cc1ccccc1)c1cc2c(c3c1ccn3C)C1CCC2C1 (stereo not given)	none (no result: CHOP inh, CHOP UPR activ, XBP1 UPR activ)
Cc1ccc(-c2[nH]nc(N)c2N=Nc2ccccc2C)cc1	none
COC(=O)COc1ccc2oc(=O)cc(-c3cc4ccccc4o3)c2c1	none (no result: CHOP inh)
CCOCCn1c(=NC(=O)c2cc(Cl)sc2Cl)sc2cc(S(N)(=O)=O)ccc21	CHOP inh 90.4 (no result: iPSC survival up, Cardio protect)
CC(C)(C)n1nnnc1C(c1ccc(F)cc1)N(Cc1ccc(F)cc1)Cc1ccco1 (stereo not given)	none
CCOC(=O)N1CCN(c2nc(C)cc(C(F)(F)F)n2)CC1	CHOP inh 70.6
O=C(Nc1cccc(NC(=O)c2ccc(-c3cccc(Br)c3)o2)c1)c1ccco1	Cardio protect 59.6
NC(=O)COc1ccc2oc(=O)cc(-c3cc4ccccc4o3)c2c1	Cardio protect 70.6 (no result: CHOP inh)
CCOc1cc2[nH]c(=S)n(CCC(=O)NCc3ccco3)c(=O)c2cc1OCC	none
O=C(Cn1c(COc2ccccc2)nc2ccccc21)Nc1cc(Cl)ccc1Cl	CHOP inh 82
Cc1cccc(N2CCN(C(=O)COc3cc(=O)n(C)c4ccccc34)CC2)c1C	none
COC(=O)c1ccc(/C=C/C(=O)c2ccc(OC)c(OC)c2)cc1	none
CCOC(=O)Cc1csc(NC(=O)NC2(C(F)(F)F)Oc3ccccc3O2)n1	CHOP inh 92, Cardio protect 50
CCOc1ccc(C(=O)CN2C(=O)NC3(CCCc4ccccc43)C2=O)cc1 (stereo not given)	none (no result: CHOP inh, CHOP UPR activ, XBP1 UPR activ)
CCCOc1ccc(C(=O)C(CN2CCCC2)c2ccccc2)cc1 (stereo not given)	none (no result: CHOP UPR activ, XBP1 UPR activ)
Brc1ccc(-c2ccc(C3Nc4cccc5cccc(c45)N3)o2)cc1	XBP1 UPR activ 37 (no result: iPSC survival up, CHOP inh, Cardio protect)
Clc1ccc(NN(Cc2ccncc2)c2ccc(Cl)cc2)cc1	none (no result: CHOP inh, CHOP UPR activ, XBP1 UPR activ)
CC1(C)CC(Cc2cccc(C(F)(F)F)c2)N(C(=O)OC(C)(C)C)C1 (stereo not given)	none (no result: CHOP inh, CHOP UPR activ, XBP1 UPR activ)
C/C=C/c1cccc(-c2nc(C(=O)N3CCOCC3)cc3c2[C@H](CCO)N(C(=O)NC(C)C)C3)c1	none (no result: CHOP inh, CHOP UPR activ, XBP1 UPR activ, Cardio protect)
Brc1ccc(-c2ccc(/C=N/Nc3nc(N4CCOCC4)nc(N4CCOCC4)n3)o2)cc1	Cardio protect 94.9
OCCN=C1CCCc2c1[nH]c1ccc(Br)cc21	CHOP inh 72
Cc1ccc(C(C)C)c(OCCNC(=S)Nc2cccc3ccccc23)c1	CHOP inh 76.0
O=C1c2[nH]c3ccccc3c2CC1N1C(=O)c2ccccc2C1=O (stereo not given)	none (no result: CHOP inh, CHOP UPR activ, XBP1 UPR activ)
Cc1cc(C)c(C(=O)C(C)OC(=O)Cc2n[nH]c(=O)c3ccccc23)cc1C (stereo not given)	none (no result: CHOP inh)
O=C(N/N=C/c1cn(-c2ccccc2)nc1-c1cccs1)c1ccccc1F	Cardio protect 75.7
COC(=O)c1ccc2[nH]c3cccc(/C(=C/c4ccccc4)c4ccccc4)c3c2c1	XBP1 UPR activ 92.5 (no result: CHOP inh)
Cc1cc2c(cc1C)CSC(c1ccc(O)cc1)SC2	CHOP inh 89.9
Cn1nc(C(C)(C)C)cc1C(=O)N1CCCCC1c1cc(C(=O)Nc2ccc(F)c(Cl)c2)no1 (stereo not given)	none (no result: CHOP inh, CHOP UPR activ, XBP1 UPR activ)
CC(=O)Nc1cccc(NC(=O)C2CCCO2)c1 (stereo not given)	none (no result: CHOP inh, CHOP UPR activ, XBP1 UPR activ)
COc1cccc(NC(=O)NC2(C(F)(F)F)Oc3ccccc3O2)c1	Cardio protect 75.0
COc1ccc(-n2nnnc2SCc2nc3ccccc3s2)cc1	CHOP inh 82
O=C(Nc1ccc(S(=O)(=O)NC2=NCCCCC2)cc1)c1cccc(OC(F)F)c1	none (no result: CHOP inh, CHOP UPR activ, XBP1 UPR activ)
CCOc1cc(/C=C2\CCC/C(=C\c3cc(Cl)c(O)c(OCC)c3)C2=O)cc(Cl)c1O	CHOP inh 92.8
Cc1ccc(Nc2cc(C)c3ccc(O)cc3n2)cc1C	CHOP inh 78.8
CC(=O)Nc1ccc2oc(-c3cc(F)c(F)cc3Cl)nc2c1	CHOP inh 82.4
Cc1ccc(Nc2nc(=O)[nH]nc2C)cc1	none
COc1ccc(/C=N/N2CCN(c3ccc(Cl)cc3)CC2)cc1	none (no result: CHOP inh)

Compound activity from PubChem BioAssay.
